Reference: ChEMBL document CHEMBL1127561, “Novel spirosuccinimide aldose reductase inhibitors derived from isoquinoline-1,3-diones: 2-[(4-bromo-2-fluorophenyl)methyl]-6- fluorospiro[isoquinoline-4(1H),3'-pyrrolidine]-1,2',3,5'(2H)-tetrone and congeners. 1” (J Med Chem, 1994)
The source made the active and inactive calls. No cut-off for these calls is given here.

Legend:
[1] = molecular target: Aldo-keto reductase family 1 member B1 (Bos taurus, UniProt P16116); assay: In vitro inhibition of aldose reductase activity in a partially purified bovine lens preparation
[2] = molecular target: Aldo-keto reductase family 1 member B1 (Bos taurus) (UniProt P16116); assay: Inhibition of aldose reductase activity in a partially purified bovine lens preparation at 10e-7 M
Procedure, shortened: (§1)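 Partially purified bovine lens aldose reductase (ammonium sulfate fractionation). NADPH oxidation read at 340 nm, 37 °C, in 30 mM sodium phosphate pH 6.2, 0.2 M LiSO4, […], 1% DMSO. Enzyme was preincubated with inhibitor for 5 min, then the reaction was started with 5 mM DL-glyceraldehyde. Duplicates; IC50 from linear regression of log concentration vs percent inhibition.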

[3] = system: Rattus norvegicus; assay: Percentage Inhibition of galactitol accumulation in the sciatic nerve of rats fed with the dose of 0.5 mg/kg/day; type: functional
Procedure, shortened: (§2)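 Male Sprague-Dawley rats (70-90 g), six per group, fed 20% galactose chow with compound in the diet for 4 days; glucose-fed controls. After a 3-h fast, lens or sciatic nerve galactitol was measured as nmol/mg wet weight. Percent inhibition vs galactose-fed controls, mean ± SEM; ANOVA with Dunnett's test.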

[4] = molecular target: Aldo-keto reductase family 1 member B1 (Bos taurus) (UniProt P16116); assay: Inhibition of aldose reductase activity in a partially purified bovine lens preparation at 4*10e-8 M; procedure, shortened: as §1
[5] = system: Rattus norvegicus; assay: Percentage Inhibition of galactitol accumulation in the lens of rats fed with the dose of 0.6 mg/kg/day; NS=no significant; type: functional, organism-based; details: Lens of camera-type eye; procedure, shortened: as §2
[6] = system: Rattus norvegicus; assay: Percentage Inhibition of galactitol accumulation in the sciatic nerve of rats fed with the dose of 0.6 mg/kg/day; type: functional; procedure, shortened: as §2
[7] = Log P value by using Octanol / pH 7.4 buffer; type: physicochemical
Procedure, shortened: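 Partition measured between octanol and pH 7.4 buffer.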

[8] = system: Rattus norvegicus; assay: Percentage Inhibition of galactitol accumulation in the sciatic nerve of rats fed with the dose of 0.9 mg/kg/day; type: functional; procedure, shortened: as §2
[9] = system: Rattus norvegicus; assay: Percentage Inhibition of galactitol accumulation in the lens of rats fed with the dose of 0.9 mg/kg/day; type: functional; details: Lens of camera-type eye; procedure, shortened: as §2
[10] = species: Rattus norvegicus; assay: Dose at which the tissue level of polyol accumulation was reduced by 50% was evaluated for 14 days in sciatic nerve; type: functional; details: Rattus norvegicus, Sciatic nerve, 336 h; read-out: ED50
Procedure, shortened: (§3)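 Male Sprague-Dawley rats (70-90 g, six per group) fed chow with 20% galactose and compound in the diet for 4 or 14 days. After a 3-h fast, lens and sciatic nerve were removed and frozen, and galactitol was quantitated in nmol/mg wet weight. ED50 from nonlinear regression of log dose vs tissue polyol.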

[11] = Compound was evaluated In vitro for inhibition of aldose reductase activity by 50% in rat RBC
Procedure, shortened: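 Rat (or dog) red blood cells from fasted male Sprague-Dawley rats (150-170 g, EDTA, aortic arch) or pooled beagle blood; 1 mL packed cells in 2 mL HBSS with 10 mM galactose plus inhibitor 1 to 5×10^-8 M, 3 h, 95% air/5% CO2, shaken. Erythrocyte galactitol measured; IC50 mean ± SD of three to six replicate experiments.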

[12] = species: Rattus norvegicus; assay: Dose at which the tissue level of polyol accumulation was reduced by 50% was evaluated for 4 days in sciatic nerve; type: functional; details: 96 h; procedure, shortened: as §3
[13] = species: Rattus norvegicus; assay: Dose at which the tissue level of polyol accumulation was reduced by 50% was evaluated for 4 days in lens; type: functional; details: Lens of camera-type eye, 96 h; procedure, shortened: as §3
[14] = species: Rattus norvegicus; assay: Dose at which the tissue level of polyol accumulation was reduced by 50% was evaluated for 12 days in sciatic nerve; type: functional; details: 288 h
[15] = species: Rattus norvegicus; assay: Dose at which the tissue level of polyol accumulation was reduced by 50% was evaluated for 12 days in lens; type: functional; details: Lens of camera-type eye, 288 h
[16] = species: Rattus norvegicus; assay: Dose at which the tissue level of polyol accumulation was reduced by 50% was evaluated for 14 days in RBC; type: functional; details: 336 h
Procedure, shortened: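 Male Sprague-Dawley rats (200-250 g, 12 per group) made diabetic with streptozocin 60 mg/kg iv in cold 0.03 M citrate pH 4.5; plasma glucose kept between 300 and 550 mg/dl. Compound was suspended in 2% Tween 80/saline and gavaged daily for 14 days. On day 15, RBC, lens and sciatic nerve polyol was measured. ED50 by nonlinear regression of log dose.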

[17] = system: Rattus norvegicus; assay: Percentage Inhibition of galactitol accumulation in the sciatic nerve of rats fed with the dose of 1.0 mg/kg/day; type: functional; procedure, shortened: as §2
[18] = system: Rattus norvegicus; assay: Percentage Inhibition of galactitol accumulation in the sciatic nerve of rats fed with the dose of 1.1 mg/kg/day (values are mean of six animals, p<0.01); type: functional; procedure, shortened: as §2
[19] = system: Rattus norvegicus; assay: Percentage Inhibition of galactitol accumulation in the lens of rats fed with the dose of 3.0 mg/kg/day; type: functional; details: Lens of camera-type eye; procedure, shortened: as §2
[20] = system: Rattus norvegicus; assay: Percentage Inhibition of galactitol accumulation in the lens of rats fed with the dose of 1.1 mg/kg/day; type: functional; details: Lens of camera-type eye; procedure, shortened: as §2
[21] = Half-life In vitro; type: ADME

In the case of `O=C1CC2(C(=O)N1)C(=O)N(Cc1ccc(Br)cc1F)C(=O)c1cc(F)ccc12` (centres undefined), the IC50 [1] is reported as 20 nM.

Compound `COc1cc2c(cc1Cl)C1(CC(=O)NC1=O)C(=O)N(C)C2=O` (centres undefined) has an inhibition [2] of 84%, an inhibition in vivo at 0.5 mg/kg/day [3] of 51% and an inhibition [4] of 66%.

For `CN1C(=O)c2ccc(F)cc2C2(CC(=O)NC2=O)C1=O` (centres undefined), the inhibition [2] was 74% and the inhibition [4] was 36%.

For `O=C1CC2(C(=O)N1)C(=O)N(Cc1ccc(Br)cc1F)C(=O)c1cc(Cl)ccc12` (centres undefined), the IC50 [1] was 33 nM, the inhibition [5] was “inactive” and the inhibition in vivo at 0.6 mg/kg/day [6] was 63%. For the same compound, the logD [7] was 3.51.

In the case of `COc1ccc(CN2C(=O)c3ccccc3C3(CC(=O)NC3=O)C2=O)cc1` (centres undefined), the IC50 [1] is reported as 25 nM.

Compound `COc1cc2c(cc1Br)C1(CC(=O)NC1=O)C(=O)N(Cc1ccc(Br)cc1F)C2=O` (centres undefined) has an IC50 [1] of 28 nM and an inhibition in vivo at 0.5 mg/kg/day [3] of 55%.

Work on `COc1ccc2c(c1)C(=O)N(C)C(=O)C21CC(=O)NC1=O` (centres undefined) yielded an inhibition [2] of 55% and an inhibition [4] of 41%.

In the case of `O=C1CC2(C(=O)N1)C(=O)N(Cc1nc3ccccc3s1)C(=O)c1ccccc12` (centres undefined), the IC50 [1] is reported as 15 nM.

In the case of `CON1C(=O)c2ccc(Cl)cc2C2(CC(=O)NC2=O)C1=O` (centres undefined), the inhibition [2] is reported as 27% and the inhibition [4] is reported as 11%.

In the case of `Cc1ccc2c(c1)C1(CC(=O)NC1=O)C(=O)N(C)C2=O` (centres undefined), the inhibition [2] is reported as 65% and the inhibition [4] is reported as 35%.

For `CN1C(=O)c2ccc(C(F)(F)F)cc2C2(CC(=O)NC2=O)C1=O` (centres undefined), the inhibition in vivo at 0.9 mg/kg/day [8] was 38%, the inhibition [2] was 64% and the inhibition in vivo at 0.9 mg/kg/day [9] was 20%. It also gave an inhibition [4] of 46%.

Work on `CN1C(=O)c2ccc([N+](=O)[O-])cc2C2(CC(=O)NC2=O)C1=O` (centres undefined) yielded an inhibition [2] of 71% and an inhibition [4] of 53%.

`CN1C(=O)c2cccc(Cl)c2C2(CC(=O)NC2=O)C1=O` (centres undefined) showed an inhibition [2] of 24% and an inhibition [4] of 11%.

`COc1ccc2c(C(=S)N(C)CC(=O)O)cccc2c1C(F)(F)F` [TOLRESTAT] showed an ED50 [10] of 3.8 mg/kg/day, an IC50 [11] of 27.2 nM and an ED50 [12] of 6.4 mg/kg/day. It also gave an ED50 [13] of 128 mg/kg/day, an ED50 [14] of 4.5 mg/kg/day and an ED50 [15] of 28 mg/kg/day. It also gave an ED50 [16] of 1.9 mg/kg/day.

With `CN1C(=O)c2ccc(Br)cc2C2(CC(=O)NC2=O)C1=O` (centres undefined) the inhibition [2] was 85%, the logD [7] was 0.8 and the inhibition [4] was 43%. It also gave an inhibition in vivo at 1 mg/kg/day [17] of 54%.

Compound `CN1C(=O)c2ccc(Cl)cc2C2(CC(=O)NC2=O)C1=O` (centres undefined) has an inhibition [2] of 72%, an inhibition in vivo at 1.1 mg/kg/day [18] of 75% and an inhibition in vivo at 0.5 mg/kg/day [3] of 54%. It also gave an inhibition in vivo at 3 mg/kg/day [19] of 59%, a logD [7] of 0.58 and an inhibition [4] of 43%. For the same compound, the inhibition in vivo at 1.1 mg/kg/day [20] was 33%.

`O=C1CC2(C(=O)N1)C(=O)N(Cc1cccc(C(F)(F)F)c1)C(=O)c1ccccc12` (centres undefined) showed an IC50 [1] of 17 nM.

In the case of `Cc1cccc(CN2C(=O)c3ccccc3C3(CC(=O)NC3=O)C2=O)c1` (centres undefined), the IC50 [1] is reported as 25 nM.

Compound `O=C1CC2(C(=O)N1)C(=O)N(Cc1ccc(Br)cc1F)C(=O)c1ccc(C(F)(F)F)cc12` (centres undefined) has an IC50 [1] of 38 nM.

For `O=C1CC2(C(=O)N1)C(=O)N(Cc1ccc(Br)cc1F)C(=O)c1c(F)cccc12` (centres undefined), the IC50 [1] was 23 nM and the inhibition in vivo at 0.5 mg/kg/day [3] was 51%.

In the case of `O=C1C[C@@]2(C(=O)N1)C(=O)N(Cc1ccc(Br)cc1F)C(=O)c1ccccc12`, the IC50 [1] is reported as 9.7 nM, the half-life [21] is reported as 4 h and the inhibition in vivo at 0.5 mg/kg/day [3] is reported as 83%.
